One series deals with RAW264.7. Nature of the series: Inhibition of LPS-induced nitric oxide production in mouse RAW264.7 cells. Format: functional, cell-based. In a few lines:
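Compounds were pre-added 30 min before LPS stimulation for 24 h. Supernatant was mixed 1:1 with Griess reagent (1% sulfanilamide, 0.1% naphthylethylenediamine dihydrochloride, 2% phosphoric acid) for 5 min at room temperature. Nitrite was read at OD 550 nm against a NaNO₂ standard curve. IC50 came from dose–inhibition curves, mean of four independent experiments.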

A short description of series [1]: Cytotoxicity against mouse RAW264.7 cells assessed as cell viability at 13.10 uM by MTT assay. It counts as cell-based. The conditions noted are these: read-out: Activity. In general terms: Tetrazolium dyes change colour on reduction, which living cells bring about.
Series [2] in a line: Cytotoxicity against mouse RAW264.7 cells assessed as cell viability at 3.78 uM by MTT assay. The conditions noted are these: read-out: Activity. It counts as cell-based.
Series [3] is described as follows: Selectivity for iNOS to eNOS.
Series [4] in a line: Selectivity for iNOS to nNOS.

Structures are written as SMILES.

For `COc1cc(OC)c(C(=O)/C=C/c2ccc3c(c2)OCO3)c(OC)c1`, the midpoint of inhibition in the series with RAW264.7, the IC50, lay at 13.1 µM. The viability at 13.1 µM in series [1] came to 100%.
`CC(=N)NCc1cccc(CN)c1` [1400W]: the IC50 (commonly the concentration that inhibits the measured activity by half) in the series with RAW264.7 worked out at 3.78 µM. For the same molecule, the viability at 3.78 µM in series [2] is 82%. Further, the Selectivity ratio came out at 5000 in series [3] and 200 in series [4].

The values above are taken from ChEMBL document CHEMBL1141553, “Synthesis and pharmacological activity of chalcones derived from 2,4,6-trimethoxyacetophenone in RAW 264.7 cells stimulated by LPS: quantitative structure-activity relationships” (Bioorg Med Chem, 2008).
